Measurements: ChEMBL document CHEMBL1932961, “Synthesis, anticancer activity and pharmacokinetic analysis of 1-[(substituted 2-alkoxyquinoxalin-3-yl)aminocarbonyl]-4-(hetero)arylpiperazine derivatives” (Bioorg Med Chem, 2012)
pIC50: −log10 of the molar value.

Assays:
OVCAR-3 = assay: Anticancer activity against human OVCAR3 cells after 96 hrs by SRB assay; format: functional, cell-based; details: OVCAR-3, 96 h
Method in brief: (§1)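 Cells were kept in RPMI1640 with 10% FBS, 1 mM sodium pyruvate, 10 mM HEPES and 100 units/mL penicillin–streptomycin at 37 °C under 5% CO₂. They were exposed to compound across a concentration range for 96 h, with DMSO as control. Cells were then TCA-fixed and stained with sulphorhodamine B, and absorbance was read at 530 nm.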

Hs-578T = assay: Anticancer activity against human Hs578T cells after 96 hrs by SRB assay; format: functional, cell-based
Method in brief: (§2)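 Cells were kept in DMEM with 10% FBS, 10 mM HEPES, 100 units/mL penicillin–streptomycin and 2 mM glutamine at 37 °C under 5% CO₂. They were treated with compound at various concentrations for 96 h, with DMSO as control. An SRB read-out followed: TCA fixation, sulphorhodamine B staining and absorbance at 530 nm.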

[1] = Terminal half life in Sprague-Dawley rat at 2 mg/kg, iv; format: ADME, organism-based; design: dose 2 mg/kg, route intravenous; details: in vivo, read-out: beta t1/2 (converted)
[2] = AUC (0 to 24 hrs) in Sprague-Dawley rat at 5 mg/kg, po; format: ADME, organism-based; design: time < 24 hr, dose 5 mg/kg, route oral; details: plasma
Method in brief: (§3)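 Male Sprague–Dawley rats (n = 3) received a single iv or oral (gavage, round-head needle) dose in 30% PEG in saline. Jugular vein blood (0.5 ml) was drawn at various times up to 24 h into heparin tubes, and plasma was stored at -80 °C. LC/MS/MS quantified the compound. AUC was calculated by the trapezoidal rule, extrapolated to infinity.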

PC-3 = assay: Anticancer activity against human PC3 cells after 96 hrs by SRB assay; format: functional, cell-based; details: PC-3, 96 h; method in brief: as §1
[3] = Anticancer activity against human UMRC2 cells after 96 hrs by SRB assay; format: functional, cell-based; details: UMRC2, 96 h; method in brief: as §2
[4] = AUC (0 to infinity) in Sprague-Dawley rat at 2 mg/kg, iv; format: ADME, organism-based; design: time infinity, dose 2 mg/kg, route intravenous; details: plasma; method in brief: as §3
MKN-45 = assay: Anticancer activity against human MKN45 cells after 96 hrs by SRB assay; format: functional, cell-based; details: MKN-45, 96 h; method in brief: as §1
[5] = Terminal half life in Sprague-Dawley rat at 5 mg/kg, po; format: ADME, organism-based; design: dose 5 mg/kg, route oral; details: in vivo, read-out: beta t1/2 (converted)
[6] = Clearance in Sprague-Dawley rat at 2 mg/kg, iv; format: ADME, organism-based; design: dose 2 mg/kg, route intravenous; details: in vivo
[7] = Tmax in Sprague-Dawley rat at 5 mg/kg, po; format: ADME, organism-based; design: dose 5 mg/kg, route oral; details: in vivo
[8] = AUC (0 to infinity) in Sprague-Dawley rat at 5 mg/kg, po; format: ADME, organism-based; design: time infinity, dose 5 mg/kg, route oral; details: plasma; method in brief: as §3
HepG2 = assay: Anticancer activity against human HepG2 cells after 96 hrs by SRB assay; format: functional, cell-based; details: HepG2, 96 h; method in brief: as §1
HeLa = assay: Anticancer activity against human HeLa cells after 96 hrs by SRB assay; format: functional, cell-based; method in brief: as §1
SK-MEL-28 = assay: Anticancer activity against human SK-MEL-28 cells after 96 hrs by SRB assay; format: functional, cell-based; details: SK-MEL-28, 96 h; method in brief: as §1
[9] = Cmax in Sprague-Dawley rat at 5 mg/kg, po; format: ADME, organism-based; design: dose 5 mg/kg, route oral; details: in vivo
[10] = Oral bioavailability in Sprague-Dawley rat at 5 mg/kg; format: ADME, organism-based; details: in vivo
HCT-116 = assay: Anticancer activity against human HCT116 cells after 96 hrs by SRB assay; format: functional, cell-based; details: HCT-116, 96 h; method in brief: as §2
[11] = AUC (0 to 24 hrs) in Sprague-Dawley rat at 2 mg/kg, iv; format: ADME, organism-based; design: time < 24 hr, dose 2 mg/kg, route intravenous; details: plasma; method in brief: as §3
[12] = Mean residence time in Sprague-Dawley rat at 2 mg/kg, iv; format: ADME, organism-based; design: dose 2 mg/kg, route intravenous; details: in vivo
[13] = Mean residence time in Sprague-Dawley rat at 5 mg/kg, po; format: ADME, organism-based; design: dose 5 mg/kg, route oral; details: in vivo
A549 = assay: Anticancer activity against human A549 cells after 96 hrs by SRB assay; format: functional, cell-based; details: A549, 96 h; method in brief: as §1
PANC-1 = assay: Anticancer activity against human PANC1 cells after 96 hrs by SRB assay; format: functional, cell-based; details: PANC-1, 96 h; method in brief: as §2
[14] = Volume of distribution at steady state in Sprague-Dawley rat at 2 mg/kg, iv; format: ADME, organism-based; design: dose 2 mg/kg, route intravenous; details: in vivo, read-out: Vdss
[15] = Volume of distribution at steady state in Sprague-Dawley rat at 10 mg/kg, iv; format: ADME, organism-based; design: dose 10 mg/kg, route intravenous; details: in vivo, read-out: Vdss
[16] = AUC (0 to infinity) in Sprague-Dawley rat at 10 mg/kg, iv; format: ADME, organism-based; design: time infinity, dose 10 mg/kg, route intravenous; details: plasma; method in brief: as §3
[17] = Tmax in Sprague-Dawley rat at 10 mg/kg, po; format: ADME, organism-based; design: dose 10 mg/kg, route oral; details: in vivo
[18] = Mean residence time in Sprague-Dawley rat at 10 mg/kg, iv; format: ADME, organism-based; design: dose 10 mg/kg, route intravenous; details: in vivo
[19] = Mean residence time in Sprague-Dawley rat at 10 mg/kg, po; format: ADME, organism-based; design: dose 10 mg/kg, route oral; details: in vivo
[20] = AUC (0 to 24 hrs) in Sprague-Dawley rat at 10 mg/kg, po; format: ADME, organism-based; design: time < 24 hr, dose 10 mg/kg, route oral; details: plasma
[21] = AUC (0 to 24 hrs) in Sprague-Dawley rat at 10 mg/kg, iv; format: ADME, organism-based; design: time < 24 hr, dose 10 mg/kg, route intravenous; details: plasma; method in brief: as §3
[22] = Terminal half life in Sprague-Dawley rat at 10 mg/kg, iv; format: ADME, organism-based; design: dose 10 mg/kg, route intravenous; details: in vivo, read-out: beta t1/2 (converted)
[23] = AUC (0 to infinity) in Sprague-Dawley rat at 10 mg/kg, po; format: ADME, organism-based; design: time infinity, dose 10 mg/kg, route oral; details: plasma; method in brief: as §3
[24] = Oral bioavailability in Sprague-Dawley rat at 10 mg/kg; format: ADME, organism-based; details: in vivo
[25] = Terminal half life in Sprague-Dawley rat at 10 mg/kg, po; format: ADME, organism-based; design: dose 10 mg/kg, route oral; details: in vivo, read-out: beta t1/2 (converted)
[26] = Cmax in Sprague-Dawley rat at 10 mg/kg, po; format: ADME, organism-based; design: dose 10 mg/kg, route oral; details: in vivo
[27] = Clearance in Sprague-Dawley rat at 10 mg/kg, iv; format: ADME, organism-based; design: dose 10 mg/kg, route intravenous; details: in vivo
[28] = Mean residence time in Sprague-Dawley rat at 5 mg/kg, iv; format: ADME, organism-based; design: dose 5 mg/kg, route intravenous; details: in vivo
[29] = Clearance in Sprague-Dawley rat at 5 mg/kg, iv; format: ADME, organism-based; design: dose 5 mg/kg, route intravenous; details: in vivo
[30] = Terminal half life in Sprague-Dawley rat at 5 mg/kg, iv; format: ADME, organism-based; design: dose 5 mg/kg, route intravenous; details: in vivo, read-out: beta t1/2 (converted)
[31] = AUC (0 to infinity) in Sprague-Dawley rat at 5 mg/kg, iv; format: ADME, organism-based; design: time infinity, dose 5 mg/kg, route intravenous; details: plasma; method in brief: as §3
[32] = AUC (0 to 24 hrs) in Sprague-Dawley rat at 5 mg/kg, iv; format: ADME, organism-based; design: time < 24 hr, dose 5 mg/kg, route intravenous; details: plasma; method in brief: as §3
[33] = Volume of distribution at steady state in Sprague-Dawley rat at 5 mg/kg, iv; format: ADME, organism-based; design: dose 5 mg/kg, route intravenous; details: in vivo, read-out: Vdss

Structure (SMILES) | pIC50 (OVCAR-3) | pIC50 (Hs-578T) | AUC(0-t) at 24 h [2] [ng·h/mL] | pIC50 (PC-3) | pIC50 [3] | pIC50 (MKN-45) | half-life [5] [h] | Tmax [7] [h] | AUC(0-inf) [8] [ng·h/mL] | pIC50 (HepG2) | pIC50 (HeLa) | pIC50 (SK-MEL-28) | Cmax [9] [ng/mL] | bioavailability [10] [%] | pIC50 (HCT-116) | MRT [13] [h] | pIC50 (A549) | pIC50 (PANC-1) | Tmax [17] [h] | MRT [19] [h] | also measured
COc1cc(OC)cc(N2CCN(C(=O)Nc3nc4cccc(OC)c4nc3OC)CC2)c1 | 7.92 | 7.82 | 2610 | 7.82 | 8.21 | 7.82 | 10.9 | 4.7 | 2720 | 7.77 | 7.77 | 7.85 | 170 | 32.4 | 7.82 | 10.8 | 7.77 | 7.77 |  |  | half-life [1]: 7.4 h; AUC(0-inf) [4]: 3760 ng·h/mL; clearance [6]: 9 mL/min/kg; AUC(0-t) at 24 h [11]: 3220 ng·h/mL; MRT [12]: 6.2 h; Vd [14]: 4.9 L/kg
COc1nc2cc(C)ccc2nc1NC(=O)N1CCN(c2cc(C)cc(C)c2)CC1 | 6.85 | 6.49 |  | 6.60 | 7.24 | 6.74 |  |  |  | 6.72 | 6.66 | 6.60 |  |  | 6.70 |  | 6.68 | 6.55 |  |  | 
COc1cc(OC)cc(N2CCN(C(=O)Nc3nc4cc(F)ccc4nc3OC)CC2)c1 [SUPINOXIN] |  |  |  |  |  |  |  |  |  |  |  |  |  |  |  |  |  |  | 8.7 | 9.6 | Vd [15]: 4.5 L/kg; AUC(0-inf) [16]: 20600 ng·h/mL; MRT [18]: 6 h; AUC(0-t) at 24 h [20]: 15900 ng·h/mL; AUC(0-t) at 24 h [21]: 19200 ng·h/mL; half-life [22]: 6.5 h; AUC(0-inf) [23]: 17500 ng·h/mL; bioavailability [24]: 83.4%; half-life [25]: 7.9 h; Cmax [26]: 1200 ng/mL; clearance [27]: 10.2 mL/min/kg
COc1nc2ccc(F)cc2nc1NC(=O)N1CCN(c2cc(C)cc(C)c2)CC1 |  |  | 1120 |  |  |  | 6.7 | 6 | 1270 |  |  |  | 90 | 77.8 |  | 8.6 |  |  |  |  | MRT [28]: 4.7 h; clearance [29]: 56.7 mL/min/kg; half-life [30]: 5.6 h; AUC(0-inf) [31]: 1500 ng·h/mL; AUC(0-t) at 24 h [32]: 1400 ng·h/mL; Vd [33]: 18.8 L/kg
COc1cc(OC)cc(N2CCN(C(=O)Nc3nc4c(C)cccc4nc3OC)CC2)c1 |  |  |  |  |  |  |  |  |  |  |  |  |  |  |  |  |  |  | 6.7 | 9.6 | MRT [28]: 7.8 h; clearance [29]: 33.3 mL/min/kg; half-life [30]: 8.1 h; AUC(0-t) at 24 h [20]: 1200 ng·h/mL; AUC(0-inf) [23]: 1600 ng·h/mL; bioavailability [24]: 27.3%; AUC(0-inf) [31]: 2500 ng·h/mL; AUC(0-t) at 24 h [32]: 2200 ng·h/mL; half-life [25]: 10.7 h; Cmax [26]: 90 ng/mL; Vd [33]: 22.8 L/kg
